Active and inactive are the calls of the source. The calls are words filed in the database; no cut-off is given here.

The nature of assay [1]: Antiproliferative activity against rheumatoid synovial fibroblasts assessed as inhibition of PDGF-BB-induced DNA synthesis at 0.1 ug/mL treated 15 mins before PDGF-BB challenge by [3H]thymidine incorporation assay. Type of assay: functional. In a few lines: (§1)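 Rheumatoid synovial fibroblasts plated at 1.2 × 10^4 cells/well in EMEM with 10% heat-inactivated FBS and penstrep, allowed to adhere 6 h at 37 °C, 5% CO2. Then serum-arrested 24 h in 0.2% FBS. Compounds added in DMSO (0.5% final) for 15 min at room temperature, then 1 nM PDGF-BB in 10% FBS medium for 24 h. Pulsed with 0.5 µCi/well [3H]-thymidine for 24 h, trypsin/EDTA-detached, harvested, scintillation counted versus controls.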

Assay [2] is described as follows: Antiproliferative activity against rheumatoid synovial fibroblasts assessed as inhibition of PDGF-BB-induced DNA synthesis at 1 ug/mL treated 15 mins before PDGF-BB challenge by [3H]thymidine incorporation assay. It is filed as functional. In a few lines:
as §1
On the technique in general: Uptake of a labelled nucleoside into DNA is a usual measure of proliferation.

`CC[C@@]1(/C=C(\C)C(=O)O)[C@H]2[C@H](C(C)=C[C@H]1c1ccccc1)[C@H](C)C[C@H]2C`: the outcome in assay [1] was inactive.
On to `CC[C@@]1(/C=C(\C)C(=O)[O-])[C@H]2[C@H](C(C)=C[C@H]1c1ccccc1)[C@H](C)C[C@H]2C.[Na+]` [PLAKOTENIN SODIUM SALT], for which the “inhibition (INH)” value in assay [2] was 35.7%.
The same measure, in the same setting: the result for `CC[C@@]1(/C=C(\C)C(=O)O)[C@H]2[C@H](C(C)=C[C@H]1c1ccccc1)[C@H](C)C[C@H]2C` [PLAKOTENIN] reads 76.8%.
Usually inhibition stands for how much of the control response was suppressed. Regarding `CC1=C[C@@H](c2ccccc2)[C@](C)(/C=C(\C)C(=O)O)[C@H]2[C@H]1[C@H](C)C[C@H]2C`, in assay [1], the result was inactive. Besides, the inhibition at 1 µg/mL in assay [2] was 0%.
In the case of `CCC1=C[C@@H](c2ccccc2)[C@@](/C=C(\C)C(=O)O)(CC)[C@H]2[C@H]1[C@H](C)C[C@H]2C` [listing 1 of 2 here], the “inhibition (INH)” value in assay [2] is listed as 73.5%.
In the case of `CCC1=C[C@@H](c2ccccc2)[C@@](/C=C(\C)C(=O)O)(CC)[C@H]2[C@H]1[C@H](C)C[C@H]2C` [listing 2 of 2 here], the result in assay [1] was inactive.
As to `CCC1=C[C@@H](c2ccccc2)[C@@](/C=C(\C)C(=O)[O-])(CC)[C@H]2[C@H]1[C@H](C)C[C@H]2C.[Na+]`, the “inhibition (INH)” value in assay [2] came to 27.8%.

These data come from ChEMBL document CHEMBL1144100, “Homo- and nor-plakotenin, new carboxylic acids from the Palauan sponge Plakortis lita” (1999).
